Measurements as given in ChEMBL document CHEMBL3526119, “Effect of the CYP2C8 genotype on the pharmacokinetics and pharmacodynamics of repaglinide” (Drug Metab Dispos, 2011).

Legend:
Type in all cases: ADME, organism-based
[1] = AUC (0 to infinity) in healthy white human with SLCO1B1 521TT/CYP2C8*1/*3 combined genotype at 2 mg, po; design: dose 2 mg, route oral, time infinity; settings: plasma
Procedure, shortened: (§1)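 Healthy Caucasians genotyped for CYP2C8*3 and SLCO1B1 521T>C were given a single oral 2 mg dose of repaglinide, and alcohol, caffeine and grapefruit were withheld. Plasma was sampled before dosing and at 15 times from 0.25 to 24 h. Drug was measured by LC-MS/MS against diclofenac internal standard, linear 0.098–79.139 µg/L. Noncompartmental analysis: Cmax taken as observed; AUC by linear/log-linear trapezoidal rule extrapolated to infinity.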

[2] = test system: Homo sapiens; test: Mean change in insulin concentration in healthy white human plasma with SLCO1B1 521TT/CYP2C8*1/*3 combined genotype at 2 mg, po; settings: in vivo
Procedure, shortened: (§2)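 Healthy Caucasians got a single 2 mg oral dose and were genotyped for CYP2C8*3 and SLCO1B1 521T>C. Plasma insulin was sampled from pre-dose to 6 h and measured by solid-phase enzyme-labelled chemiluminescent immunometric assay (calibration 2–300 mU/l). Mean change is the average of post-dose values minus baseline up to 6 h, summarised per genotype group.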

[3] = Terminal half life in healthy white human with CYP2C8*1/*1 genotype at 2 mg, po; settings: in vivo, read-out: beta t1/2 (converted)
Procedure, shortened: (§3)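 Single oral 2 mg dose; plasma sampled pre-dose and from 0:15 to 24 h post-dose (15 samples). Repaglinide measured by LC-MS/MS with diclofenac internal standard; calibration 0.098–79.139 µg/L. Noncompartmental analysis; AUC by linear/log-linear trapezoidal rule extrapolated to infinity. Reported as mean with 95% CI for all subjects and for each CYP2C8*3 genotype group.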

[4] = Terminal half life in healthy white human at 2 mg, po; settings: in vivo, read-out: beta t1/2 (converted); procedure, shortened: as §3
[5] = AUC (0 to infinity) in healthy white human with SLCO1B1 521TC/CYP2C8*1/*1 combined genotype at 2 mg, po; design: dose 2 mg, route oral, time infinity; settings: plasma; procedure, shortened: as §1
[6] = AUC (0 to infinity) in healthy white human with SLCO1B1 521CC/CYP2C8*3/*3 combined genotype at 2 mg, po; design: dose 2 mg, route oral, time infinity; settings: plasma; procedure, shortened: as §1
[7] = Terminal half life in healthy white human with CYP2C8*1/*3 genotype at 2 mg, po; settings: in vivo, read-out: beta t1/2 (converted); procedure, shortened: as §3
[8] = Cmax in healthy white human with CYP2C8*1/*1 genotype at 2 mg, po; design: dose 2 mg, route oral; settings: in vivo; procedure, shortened: as §1
[9] = test system: Homo sapiens; test: Mean change in insulin concentration in healthy white human plasma at 2 mg, po up to 6 hrs; settings: in vivo; procedure, shortened: as §2
[10] = test system: Homo sapiens; test: Mean change in blood glucose concentration in healthy white human plasma at 2 mg, po up to 6 hrs; settings: in vivo
Procedure, shortened: (§4)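 Single 2 mg oral dose in healthy Caucasian volunteers genotyped for CYP2C8*3, with SLCO1B1 521T>C also typed. […] Mean change is the average difference between values up to 6 h post-dose and baseline. Fasting lasted to 6 h. Mean with 95% CI or SD by genotype group.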

[11] = AUC (0 to infinity) in healthy white human with CYP2C8*1/*3 genotype at 2 mg, po; design: dose 2 mg, time infinity, route oral; settings: plasma; procedure, shortened: as §1
[12] = Tmax in healthy white human at 2 mg, po; settings: in vivo
[13] = test system: Homo sapiens; test: Mean change in insulin concentration in healthy white human plasma with CYP2C8*1/*1 genotype at 2 mg, po up to 6 hrs; settings: in vivo; procedure, shortened: as §2
[14] = test system: Homo sapiens; test: Mean change in insulin concentration in healthy white human plasma with SLCO1B1 521TC/CYP2C8*1/*1 combined genotype at 2 mg, po; settings: in vivo; procedure, shortened: as §2
[15] = species on record: Homo sapiens; test: Maximal change in blood glucose concentration in healthy human plasma with SLCO1B1 521TC genotype at 0.5 mg
[16] = test system: Homo sapiens; test: Mean change in blood glucose concentration in healthy white human plasma SLCO1B1 521TT/CYP2C8*1/*1 combined genotype at 2 mg, po; settings: in vivo; procedure, shortened: as §4
[17] = test system: Homo sapiens; test: Maximal change in blood glucose concentration in healthy white human plasma with CYP2C8*1/*3 genotype at 2 mg, po up to 6 hrs; settings: in vivo
Procedure, shortened: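 Venous blood glucose was read at each blood sampling time after a single oral 2 mg dose, with fasting up to 6 h. […] Maximal change is the largest change from baseline. Mean change is the average difference between values up to 6 h post-dose and baseline.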

[18] = test system: Homo sapiens; test: Mean change in blood glucose concentration in healthy white human plasma SLCO1B1 521TT/CYP2C8*1/*3 combined genotype at 2 mg, po; settings: in vivo; procedure, shortened: as §4
[19] = test system: Homo sapiens; test: Mean change in insulin concentration in healthy white human plasma with SLCO1B1 521TT/CYP2C8*3/*3 combined genotype at 2 mg, po; settings: in vivo; procedure, shortened: as §2
[20] = Tmax in healthy white human with CYP2C8*1/*1 genotype at 2 mg, po; settings: in vivo
[21] = AUC (0 to infinity) in healthy white human with SLCO1B1 521TC/CYP2C8*3/*3 combined genotype at 2 mg, po; design: dose 2 mg, route oral, time infinity; settings: plasma; procedure, shortened: as §1
[22] = test system: Homo sapiens; test: Mean change in blood glucose concentration in healthy white human plasma SLCO1B1 521TT/CYP2C8*3/*3 combined genotype at 2 mg, po; settings: in vivo; procedure, shortened: as §4
[23] = test system: Homo sapiens; test: Mean change in blood glucose concentration in healthy white human plasma with CYP2C8*3/*3 genotype at 2 mg, po up to 6 hrs; settings: in vivo; procedure, shortened: as §4
[24] = AUC (0 to infinity) in healthy white human with SLCO1B1 521TT/CYP2C8*1/*1 combined genotype at 2 mg, po; design: dose 2 mg, route oral, time infinity; settings: plasma; procedure, shortened: as §1
[25] = AUC (0 to infinity) in healthy white human with CYP2C8*1/*1 genotype at 2 mg, po; design: dose 2 mg, time infinity, route oral; settings: plasma; procedure, shortened: as §1
[26] = Tmax in healthy white human with CYP2C8*3/*3 genotype at 2 mg, po; settings: in vivo
[27] = Oral clearance in healthy white human with CYP2C8*1/*1 genotype at 2 mg, po; settings: in vivo
Procedure, shortened: (§5)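 Repaglinide was assayed by LC-MS/MS with diclofenac internal standard (LLOQ 0.098 µg/L). Noncompartmental analysis gave AUC by linear/log-linear trapezoidal rule extrapolated to infinity. Weight-adjusted oral clearance = dose/(AUC × body weight).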

[28] = Terminal half life in healthy white human with CYP2C8*3/*3 genotype at 2 mg, po; settings: in vivo, read-out: beta t1/2 (converted); procedure, shortened: as §3
[29] = test system: Homo sapiens; test: Mean change in insulin concentration in healthy white human plasma with CYP2C8*3/*3 genotype at 2 mg, po up to 6 hrs; settings: in vivo; procedure, shortened: as §2
[30] = Cmax in healthy white human with SLCO1B1 521CC/CYP2C8*3/*3 combined genotype at 2 mg, po; design: dose 2 mg, route oral; settings: in vivo; procedure, shortened: as §1
[31] = Cmax in healthy white human with SLCO1B1 521TT/CYP2C8*1/*1 combined genotype at 2 mg, po; design: dose 2 mg, route oral; settings: in vivo; procedure, shortened: as §1
[32] = Oral clearance in healthy white human at 2 mg, po; settings: in vivo; procedure, shortened: as §5
[33] = test system: Homo sapiens; test: Mean change in insulin concentration in healthy white human plasma with SLCO1B1 521TT/CYP2C8*1/*1 combined genotype at 2 mg, po; settings: in vivo; procedure, shortened: as §2
[34] = test system: Homo sapiens; test: Mean change in insulin concentration in healthy white human plasma with SLCO1B1 521CC/CYP2C8*1/*3 combined genotype at 2 mg, po; settings: in vivo; procedure, shortened: as §2
[35] = species on record: Homo sapiens; test: Maximal change in blood glucose concentration in healthy human plasma with SLCO1B1 521TT genotype at 0.5 mg
[36] = species on record: Homo sapiens; test: Maximal change in blood glucose concentration in healthy human plasma with SLCO1B1 521CC genotype at 0.5 mg

CCOc1cc(CC(=O)N[C@@H](CC(C)C)c2ccccc2N2CCCCC2)ccc1C(=O)O [REPAGLINIDE]
AUC(0-inf) [1]: 117 ng·h/mL
Activity [2]: 5.6 mU/l
half-life [3]: 1.2 h
half-life [4]: 1.3 h
AUC(0-inf) [5]: 146 ng·h/mL
AUC(0-inf) [6]: 95.8 ng·h/mL
half-life [7]: 1.3 h
Cmax [8]: 60.3 ng/mL
Activity [9]: 5.5 mU/L
Activity [10]: -0.53 mM
AUC(0-inf) [11]: 97.2 ng·h/mL
Tmax [12]: 0.8 h
Activity [13]: 6.7 mU/L
Activity [14]: 5.7 mU/l
Activity [15]: 1.9 mM
Activity [16]: -0.4 mM
Activity [17]: -1.83 mM
Activity [18]: -0.5 mM
Activity [19]: 1 mU/l
Tmax [20]: 0.8 h
AUC(0-inf) [21]: 23.4 ng·h/mL
Activity [22]: -0.1 mM
Activity [23]: -0.5 mM
AUC(0-inf) [24]: 92.3 ng·h/mL
AUC(0-inf) [25]: 106 ng·h/mL
Tmax [26]: 0.9 h
CL/F [27]: 7.5 mL/min/kg
half-life [28]: 1.3 h
Activity [29]: 2.6 mU/L
Cmax [30]: 67.9 ng/mL
Cmax [31]: 52.5 ng/mL
CL/F [32]: 7.67 mL/min/kg
Activity [33]: 7.1 mU/l
Activity [34]: 0.6 mU/l
Activity [35]: 1.9 mM
Activity [36]: 2.3 mM
